Activity calls are given as the source filed them.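 Rule for the calls, unless noted: active = visually confirmed hit in the image check and inhibition above 20%; inconclusive = visually confirmed hit but inhibition not above 20%; inactive = no visual hit in the image check.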

A short description of experiment [1]: inhibitors of TNFa-induced NFkB p65 translocation, primary screen, imaging, HUVEC, MLSMR starter and 10KST1 sets (AID 438;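 active = inhibition above 20% together with a positive visual image hit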;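 note: compound added about 3h40 before a 20 min TNFalpha stimulation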;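 for inhibition: signal is the nuclear over cytoplasmic p65 intensity ratio per well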). Particulars: HUVEC TNFa-induced p65 nuclear translocation; cell count: measured here: nuclei count (cytotoxicity indicator), at 2.08 µM; inhibition: at 2 µM, stronger effect = higher value, 0% TNFa-plus-vehicle, 100% no-TNFa wells.
A short description of experiment [2]: inhibitors of E-selectin induction by TNFa, primary screen, imaging, HUVEC, immunofluorescence, MLSMR starter and 10KST1 sets (AID 487).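 For inhibition: signal is fraction of cell area covered by stained E-selectin grains.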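 For nuclei count: 100% = median nuclei count of all wells on the same plate.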 Particulars: HUVEC TNFalpha-induced E-selectin immunofluorescence imaging, at 2 µM; inhibition: stronger effect = higher value; nuclei count: measured here: cell number, toxicity.
Experiment [3] can be described thus: DUSP6 inhibitors restoring Erk phosphorylation by chemical complementation, primary imaging in DUSP6-transfected HeLa (AID 609;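 active = compounds giving at least 50% inhibition in the cell-based MKP-3 phosphatase rescue imaging test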;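 for inhibition: phospho-Erk level distribution per well compared with pooled transfected vehicle control wells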). Particulars: HeLa MKP-3 transfected, phospho-Erk imaging KS statistic, at 10 µM, cells stimulated with TPA for 15 min.
The target of experiment [4] is Dual specificity protein phosphatase 6 (Homo sapiens) (UniProt Q16828). Described as above. Particulars: HeLa MKP-3 transfected, phospho-Erk imaging KS statistic; at 10 µM; stronger effect = higher value; cells stimulated with TPA for 15 min.
Chain of Dual specificity protein phosphatase 6 (Homo sapiens) (Q16828 whole entry, looked up): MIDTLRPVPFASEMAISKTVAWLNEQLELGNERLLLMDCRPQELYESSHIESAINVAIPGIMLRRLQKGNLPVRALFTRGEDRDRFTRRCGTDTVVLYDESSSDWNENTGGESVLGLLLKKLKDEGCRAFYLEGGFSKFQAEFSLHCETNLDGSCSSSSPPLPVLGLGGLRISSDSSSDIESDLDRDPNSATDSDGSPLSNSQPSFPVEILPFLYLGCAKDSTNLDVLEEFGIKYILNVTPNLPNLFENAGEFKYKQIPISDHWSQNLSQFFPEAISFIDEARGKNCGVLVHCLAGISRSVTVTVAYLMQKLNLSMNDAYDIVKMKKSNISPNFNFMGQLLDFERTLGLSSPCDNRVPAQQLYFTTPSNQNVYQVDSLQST
The target of experiment [5] is Voltage-gated potassium channel subunit beta-2 (Rattus norvegicus) (UniProt P62483). Kind of experiment: KvBeta enzyme negative modulators, primary screen, biochemical, NADPH fluorescence (AID 622;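 active = fluorescence slope higher than the sample average by over 3 SD, cut at about -0.22 in these data, passing the limit was not always enough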;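 note: slope of raw intensity against log time taken from 70 to 1610 s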). Particulars: recombinant KvBeta, 4-cyanobenzaldehyde reduction, at 10 µM, stronger effect = higher value.
Chain of Voltage-gated potassium channel subunit beta-2 (Rattus norvegicus) (P62483 whole entry, looked up): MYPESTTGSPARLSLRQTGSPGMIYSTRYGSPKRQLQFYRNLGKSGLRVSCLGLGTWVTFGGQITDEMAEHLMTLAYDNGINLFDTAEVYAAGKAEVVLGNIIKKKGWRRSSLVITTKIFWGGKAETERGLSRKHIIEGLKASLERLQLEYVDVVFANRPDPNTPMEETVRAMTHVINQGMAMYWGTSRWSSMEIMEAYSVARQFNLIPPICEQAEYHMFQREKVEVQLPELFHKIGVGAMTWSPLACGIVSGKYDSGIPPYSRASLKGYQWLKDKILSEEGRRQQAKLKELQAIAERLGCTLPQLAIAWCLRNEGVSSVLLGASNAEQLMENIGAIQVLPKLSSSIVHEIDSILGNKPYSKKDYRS
The target is the same in experiment [6]. Kind of experiment: KvBeta positive modulators, primary screen, biochemical, NADPH fluorescence (AID 623;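 active = NADPH fluorescence slope more negative than the mean of all samples by about 3 SD, 99.7% confidence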;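 note: fluorescence intensity change per second fitted from 20 to 320 s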). Particulars: Recombinant KvBeta, NADPH fluorescence decrease slope, 10 min; at 10 µM; stronger effect = lower value.
Experiment [7] addresses Alpha-2C adrenergic receptor (Homo sapiens) (UniProt P18825). Kind of experiment: modulators of alpha2C/GIRK thallium flux, primary screen, cell-based, HEK293 alpha2C/GIRK1/2 (AID 624;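 active = fluorescence slope after compound addition differing from the mean of all screened samples at 99.7% confidence, in either direction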;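 note: slope of fluorescence ratio to pre-addition baseline per second over 15 to 24 s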). Particulars: thallium flux BTC fluorescence, at 10 µM, actives lie on both sides.
Experiment [8] in a line: inhibitors of larval lipid processing in zebrafish, primary screen, whole organism, PED6 fluorescence, gall bladder and intestine (AID 686;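 active = a full or partial loss of lipid-probe fluorescence in the fish gall bladder, intestine or both, judged by eye; inactive = no fluorescence loss, or compound toxic to the fish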;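 note: larvae 5 to 7 days old with five fish per well; signal comes from phospholipase A2 cleavage of quenched PED6 carried via bile; overnight exposure to compound and PED6 before scoring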). Particulars: Zebrafish larvae PED6 lipid processing, fluorescence scoring; screened at 20 µM (by protocol). The procedure, abridged:
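system = live zebrafish larvae aged 5-7 days, whole organism | probe or stimulus = ingested quenched lipid PED6 at 100 nM | doses = 20 µM single dose | timing = overnight exposure | detection = fluorescence microscopy with visual scoring of gall bladder and intestine | read-out = visual per-well fluorescence inhibition score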

A short description of experiment [9]: inhibitors of Chlamydomonas gravitaxis, primary screen, whole organism, Chlamydomonas reinhardtii, WT vs cilia-less mutant, absorbance, 96-well (AID 463189;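 active = inhibition at or above 50% relative to wild type and mutant plate controls; inactive = inhibition below 50%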;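 note: 0% = wild type cc124 cells in DMSO and 100% = ciliumless bld1 mutant cells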). Particulars: OD600 absorbance, 2 days, at 10 µM, stronger effect = higher value.
Where [10] appears, read: measured here: cell density z-score.
Setting [11] is: measured here: nuclear c-Myc green intensity z-score.
Where [12] appears, read: measured here: nuclear pErk red intensity z-score, stronger effect = higher value.

Chain of Alpha-2C adrenergic receptor (Homo sapiens) (P18825 whole entry, looked up): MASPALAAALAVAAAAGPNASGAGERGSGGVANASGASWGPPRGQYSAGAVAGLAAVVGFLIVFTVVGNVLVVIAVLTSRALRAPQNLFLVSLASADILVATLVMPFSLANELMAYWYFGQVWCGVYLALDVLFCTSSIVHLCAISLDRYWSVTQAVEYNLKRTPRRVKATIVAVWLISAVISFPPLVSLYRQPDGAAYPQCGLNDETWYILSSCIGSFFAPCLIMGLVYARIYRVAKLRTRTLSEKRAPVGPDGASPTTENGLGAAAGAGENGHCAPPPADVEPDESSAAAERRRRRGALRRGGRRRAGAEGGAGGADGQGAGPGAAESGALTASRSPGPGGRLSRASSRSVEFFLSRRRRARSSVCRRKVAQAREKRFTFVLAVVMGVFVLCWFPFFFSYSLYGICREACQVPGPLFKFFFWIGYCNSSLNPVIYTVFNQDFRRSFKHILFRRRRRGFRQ

On to `CCOC(=O)CC(=O)CSc1nc(N)c(C#N)c(-c2ccc(Cl)cc2)c1C#N`, for which the cell count in experiment [1] stood at 405. The inhibition (commonly the change of the read-out against control, counted positive when it falls) in [1] is -9.9% (inactive); in experiment [2] it was -43.1% (inactive); in experiment [4], -6.48% (inactive); in experiment [9], -7.76% (inactive). The same molecule displayed a nuclei count in [2] of 99.2%. The results for the z-score in experiment [3] (setting [10]), in [3] (setting [11]) and in experiment [3] (setting [12]) were 1.08, -0.959 and -2.04, respectively. Also, in [5], the fluorescence slope was -0.318 (inactive). In [6], the NADPH fluorescence slope is 1.7e-05 (inactive). Moreover, the slope in experiment [7] is 0.00603 (inactive). Further, the call in [8] was inactive.

`CCn1nnc(C(=O)O)c1C(=O)O`: the cell count in [1] turned out to be 547. In addition, the inhibition in experiment [1] was -8.1% (inactive); in experiment [2] it was -105% (inactive); in experiment [4], -1.98% (inactive); in experiment [9] it was -1.97% (inactive). Also, the nuclei count in [2] came to 113%. In addition, the z-score was -1.6 in experiment [3] (setting [10]), 1.43 in experiment [3] (setting [11]) and 0.467 in experiment [3] (setting [12]). In addition, in experiment [5], the fluorescence slope was -0.486 (inactive). Also, in experiment [6], the NADPH fluorescence slope is -3.2e-05 (inactive). Also, in experiment [7], the slope was 0.00833 (inactive). For the same molecule, in experiment [8], the result was inactive.

Take `C=CCOc1nc2c(c(=O)n(C)c(=O)n2C)n1Cc1ccc(Cl)cc1`: the cell count in [1] stood at 659. Moreover, the inhibition in experiment [1] was 7.6% (inactive); in experiment [2], -11.6% (inactive); in experiment [4] it was 27.5% (inactive); in [9] it was 4.31% (inactive). The same molecule gave a nuclei count in experiment [2] of 137%. For the same molecule, the figures for the z-score in experiment [3] (setting [10]), in experiment [3] (setting [11]) and in experiment [3] (setting [12]) were -0.719, 0.0983 and 0.628, respectively. The fluorescence slope in experiment [5] is -0.516 (inactive). Further, the NADPH fluorescence slope in experiment [6] is -0.000102 (inactive). In addition, the slope in experiment [7] was 0.00536 (inactive). Also, the result in experiment [8] was inactive.

As for `CCCCCCc1cc2cc(C(=O)NC)c(=N)oc2cc1O`, the cell count in [1] turned out to be 346. For the same molecule, the inhibition was -2% (inactive) in experiment [1], -68.8% (inactive) in [2], 13.2% (inactive) in experiment [4] and -9.65% (inactive) in [9]. In experiment [2], the nuclei count was 90.1%. Further, the values for the z-score in experiment [3] (setting [10]), in [3] (setting [11]) and in [3] (setting [12]) were -0.814, 2.52 and -2.41, respectively. The fluorescence slope in [5] is -0.446 (inactive). In addition, the NADPH fluorescence slope in experiment [6] is -6.7e-05 (inactive). Besides, the slope in experiment [7] was 0 (inactive). In addition, the result in experiment [8] was inactive.

On to `CCn1c(-c2ccco2)n[nH]c1=S`, for which the cell count in experiment [1] is 428. The inhibition was -12.3% (inactive) in experiment [1], -47.8% (inactive) in [2], 22.3% (inactive) in experiment [4] and 19.9% (inactive) in [9]. Moreover, the nuclei count in experiment [2] was determined as 92.3%. Besides, the z-score in experiment [3] (setting [10]) is 0.73; in experiment [3] (setting [11]), 0.522; in experiment [3] (setting [12]), -1.57. Moreover, in [5], the fluorescence slope is -0.542 (inactive). Also, in experiment [6], the NADPH fluorescence slope is -2.6e-05 (inactive). The slope in experiment [7] was 0.00489 (inactive). Besides, in experiment [8], the call was inactive.

`O=C(O)CCCCCN1C(=O)CCC1=O`: in experiment [1], the cell count worked out at 376. Moreover, the inhibition in experiment [1] was -5.6% (inactive); in experiment [2] it was -216% (inactive); in experiment [4], 5.26% (inactive); in experiment [9], 7.42% (inactive). This molecule also registered a nuclei count in experiment [2] of 154%. In addition, the figures for the z-score in experiment [3] (setting [10]), in experiment [3] (setting [11]) and in [3] (setting [12]) were -0.0667, -0.815 and 0.641, respectively. In experiment [5], the fluorescence slope was -0.456 (inactive). In addition, the NADPH fluorescence slope in experiment [6] is -0.000125 (inactive). In addition, in [7], the slope is 0.0074 (inactive).

For `COc1ccc2c(=O)c(-c3nc(C)cs3)coc2c1`, in experiment [1], the cell count was 559. The inhibition in experiment [1] was -18.2% (inactive); in [2], -220% (inactive); in experiment [4], 1.98% (inactive); in experiment [9], 1.43% (inactive). The nuclei count in experiment [2] amounted to 141%. Besides, the results for the z-score in experiment [3] (setting [10]), in experiment [3] (setting [11]) and in experiment [3] (setting [12]) were 1.07, 0.0883 and 0.691, respectively. For the same molecule, the fluorescence slope in experiment [5] was -0.543 (inactive). In addition, in experiment [6], the NADPH fluorescence slope was -3.8e-05 (inactive). Moreover, the slope in experiment [7] was 0.0045 (inactive). Further, the molecule was called inactive in experiment [8].

For `CCN(CC)S(=O)(=O)c1ccc2c(c1)c(C(=O)O)cn2C`, the cell count in experiment [1] was 435. The inhibition in [1] is -15.2% (inactive); in experiment [2], -25.4% (inactive); in experiment [4], 24.4% (inactive); in [9], 22.9% (inactive). This molecule returned a nuclei count in experiment [2] of 114%. In addition, the results for the z-score in experiment [3] (setting [10]), in experiment [3] (setting [11]) and in experiment [3] (setting [12]) were 0.944, -0.275 and -1.67, respectively. For the same molecule, in experiment [5], the fluorescence slope is -0.568 (inactive). Besides, the NADPH fluorescence slope in experiment [6] was -6e-05 (inactive). In experiment [7], the slope was 0.00489 (inactive). The result in experiment [8] was inactive.

For the molecule `CCOC(=O)C1=C(CSc2nc(-c3ccncc3)ccc2C#N)OC(N)=C(C#N)C1c1cccnc1` (stereo not given), the cell count in experiment [1] was 701. For the same molecule, the inhibition in experiment [1] is -10.4% (inactive); in [2] it was 45.7% (inactive); in experiment [4] it was -8.95% (inactive); in experiment [9] it was -5.64% (inactive). Besides, the nuclei count in experiment [2] came to 173%. Moreover, the z-score is -0.622 in [3] (setting [10]), 0.296 in [3] (setting [11]) and 2 in experiment [3] (setting [12]). Moreover, in experiment [5], the fluorescence slope is -0.283 (inactive). Also, in [6], the NADPH fluorescence slope is -5.8e-05 (inactive). Besides, the slope in experiment [7] is 0.00429 (inactive). Further, the molecule was called inactive in experiment [8].

On to `Cc1cc(=O)oc(C)c1C(=O)N1CCN(Cc2ccc3c(c2)OCO3)CC1`, for which, in experiment [1], the cell count stood at 387. Further, the inhibition in experiment [1] is -8.4% (inactive); in [2], -58.3% (inactive); in experiment [4], 9.42% (inactive); in experiment [9] it was 21.2% (inactive). For the same molecule, the nuclei count in experiment [2] was found to be 158%. Moreover, the z-score in [3] (setting [10]) was -0.184; in [3] (setting [11]), -0.833; in experiment [3] (setting [12]), -0.4. The fluorescence slope in experiment [5] is -0.451 (inactive). Also, the NADPH fluorescence slope in [6] was -0.000128 (inactive). For the same molecule, the slope in [7] was 0.00491 (inactive). Also, the call in experiment [8] was inactive.

Turning to `Cc1cc(=O)oc(C)c1C(=O)Nc1cccc2nonc12`, the cell count in experiment [1] amounted to 404. In addition, the inhibition was -0.5% (inactive) in [1], -61.8% (inactive) in [2], -4.7% (inactive) in experiment [4] and -5.97% (inactive) in [9]. For the same molecule, the nuclei count in experiment [2] stood at 132%. For the same molecule, the z-score in [3] (setting [10]) is 1.68; in [3] (setting [11]) it was -1.68; in [3] (setting [12]), -0.173. The fluorescence slope in experiment [5] is -0.297 (inactive). Besides, the NADPH fluorescence slope in experiment [6] was -2.7e-05 (inactive). In addition, the slope in experiment [7] was 0.00487 (inactive). Further, the molecule was called inactive in [8].

Consider `CC/C(C)=C1\SC(N2CCN(C(C)=O)CC2)=NC1=O`, for which the cell count in experiment [1] came to 475. Also, the inhibition was -8.5% (inactive) in experiment [1], -322% (inactive) in experiment [2], 4.37% (inactive) in experiment [4] and -1.03% (inactive) in [9]. In experiment [2], the nuclei count stood at 208%. In addition, the z-score is -0.503 in experiment [3] (setting [10]), -0.13 in experiment [3] (setting [11]) and 0.531 in experiment [3] (setting [12]). Also, the fluorescence slope in [5] is -0.377 (inactive). Further, in [6], the NADPH fluorescence slope was -3.8e-06 (inactive). The slope in experiment [7] was 0.00493 (inactive). Also, the call in experiment [8] was inactive.
